The values below come from article PMC7425423 (Brain Communications, 2020).

This assay relates to T98G, U87MG and E98. As to the kind of experiment: Viability after Gefitinib. The format is cell-based, human. As to conditions: 72 hours, 10 µM. The method, boiled down:
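Cells were seeded at 3–5 × 10³/well in 96-well plates and allowed to attach. After 24 h the test compound was added, and viability was read at 72 h by CellTiter-Glo luminescence, normalized as % of control. U87MG and E98 were grown in DMEM and T98G in Eagle MEM, each with 10% heat-inactivated FBS, at 37°C and 5% CO2.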

In the case of `COc1cc2ncnc(Nc3ccc(F)c(Cl)c3)c2cc1OCCCN1CCOCC1` [Gefitinib], the “sensitivity of cell lines (viability)” value was “resistance”.
